# Calls of active or inactive are those of the source. No cut-off for these calls is given here.
# Columns and labels:
# [1] = tested on: Mus musculus; test: Increase in norepinephrine level in Kunming mouse frontal cortex at 40 mg/kg, po treated for 7 days by HPLC-ECD analysis; format: functional, organism-based
# Method in brief: (§1)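 Male Kunming mice (18–20 g) given vehicle or 40 mg/kg for 7 days, then killed by cervical dislocation. Frontal cortex, hippocampus, striatum, hypothalamus and thalamus dissected on ice, homogenized in ice-cold 0.2 M perchloric acid with 0.1 mM EDTA, centrifuged 15,000 rpm, 20 min, 4 °C. Supernatant analysed by HPLC-ECD at +0.50 V; phosphate/octanesulfonate mobile phase pH 3.0 with 12% methanol. Levels in ng/g, mean ± SEM.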
# [2] = tested on: Mus musculus; test: Antidepressant activity in po dosed Kunming mouse assessed as decrease in immobility duration by forced swim test; format: functional, organism-based
# Method in brief: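 Male Kunming mice (18–20 g) given 10, 20 or 40 mg/kg orally; fluoxetine and agomelatine 20 mg/kg as references. Each mouse swam 6 min in a cylinder (25 × 15 cm) holding 10 cm of water at 25 ± 1 °C. Immobility over the last 4 min was scored by video tracking; n = 10, mean ± SEM versus vehicle.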
# [3] = tested on: Mus musculus; test: Effect on 5-hydroxytryptamine level in Kunming mouse frontal cortex at 40 mg/kg, po treated for 7 days by HPLC-ECD analysis; format: functional, organism-based; method in brief: as §1
# [4] = tested on: Rattus norvegicus; test: Toxicity in Sprague-Dawley rat assessed as change in breathing rate at 2000 mg/kg, po measured continuously for first 4 hrs followed by measured every hour for next 24 hrs and at 6 hrs intervals for following 48 hrs post dose; format: organism-based; conditions: in vivo
# Method in brief: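 Followed OECD 425 in adult SD rats (180–220 g), three groups of six. Vehicle control received 0.5% CMC-Na orally; separate male and female groups received 2000 mg/kg orally. Endpoints observed: behaviour, breathing, cutaneous effects, sensory nervous system responses, gastrointestinal effects and deaths.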
# [5] = tested on: Rattus norvegicus; test: Toxicity in Sprague-Dawley rat assessed as irritation at 2000 mg/kg, po measured over 4 hrs; format: organism-based; conditions: in vivo
# Method in brief: (§2)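 Acute oral toxicity run per OECD 425 in adult SD rats (180–220 g). Six animals per group: vehicle control (0.5% CMC-Na, oral), male rats and female rats each dosed orally at 2000 mg/kg. Animals were watched continuously for the first 4 h for behavior, breathing, cutaneous signs (irritation, ulceration, caustic injury, skin rashes), sensory nervous and gastrointestinal effects. Later checks were hourly for 24 h, then every 6 h for 48 h.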
# [6] = tested on: Rattus norvegicus; test: Toxicity in Sprague-Dawley rat assessed as ulceration at 2000 mg/kg, po measured over 4 hrs; format: organism-based; conditions: in vivo; method in brief: as §2
# [7] = Retention time of the compound by UPLC-IT-TOF-MS analysis; format: physicochemical
# Method in brief: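 Retention on C18 column (100 × 2.1 mm, 1.8 µm) at 30 °C; mobile phase A 0.05% formic acid in water, B 0.05% formic acid in acetonitrile, 0.2 mL/min, linear 5–100% B over 0–18.0 min; IT-TOF-MS detection in positive and negative modes.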
# [8] = Drug metabolism in Sprague-Dawley rat urine assessed as (2S,3S,4S,5R,6S)-3,4,5-trihydroxy-6-(5-(1-hydroxyallyl)-5'-(1-hydroxypropyl)-2'-((2S,3R,4S,5S,6R)-3,4,5-trihydroxy-6-(hydroxymethyl)tetrahydro-2H-pyran-2-yloxy)biphenyl-2-yloxy)tetrahydro-2H-pyran-2-carboxylic acid formation at 100 mg/kg, po by UPLC-IT-TOF-MS analysis; format: ADME, organism-based; conditions: in vivo
# Method in brief: (§3)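 Male/unspecified SD rats (n = 6) housed individually in metabolic cages, dosed orally at 100.0 mg/kg; controls given 0.5% CMC-Na orally. Plasma, urine and faeces collected. LC-IT-TOF-MS on C18 column at 30 °C, formic acid (0.05%) water/acetonitrile gradient 5–100% B over 18 min, 0.2 mL/min; positive and negative ion modes with automatic MS/MS.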
# [9] = Drug metabolism in Sprague-Dawley rat plasma assessed as 5'-(1-hydroxyallyl)-5-propyl-2'-((2S,3R,4S,5S,6R)-3,4,5-trihydroxy-6-(hydroxymethyl)tetrahydro-2H-pyran-2-yloxy)biphenyl-2-yl hydrogen sulfate formation at 100 mg/kg, po by UPLC-IT-TOF-MS analysis; format: ADME, organism-based; conditions: in vivo
# Method in brief: (§4)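 Rats (n = 6) housed in metabolic cages received 100.0 mg/kg orally; controls received 0.5% CMC-Na. Plasma, urine and faeces were collected and analyzed by LC-IT-TOF-MS on a C18 column at 30 °C. Gradient 5–100% acetonitrile with 0.05% formic acid over 18 min at 0.2 mL/min; positive and negative ion MS/MS.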
# [10] = Drug metabolism in Sprague-Dawley rat urine assessed as 5'-(1-hydroxyallyl)-5-propyl-2'-((2S,3R,4S,5S,6R)-3,4,5-trihydroxy-6-(hydroxymethyl)tetrahydro-2H-pyran-2-yloxy)biphenyl-2-yl hydrogen sulfate formation at 100 mg/kg, po by UPLC-IT-TOF-MS analysis; format: ADME, organism-based; conditions: in vivo; method in brief: as §3
# [11] = Drug metabolism in Sprague-Dawley rat feces assessed as 5'-(1-hydroxyallyl)-5-(1-hydroxypropyl)-2'-((2S,3R,4S,5S,6R)-3,4,5-trihydroxy-6-(hydroxymethyl)tetrahydro-2H-pyran-2-yloxy)biphenyl-2-yl hydrogen sulfate formation at 100 mg/kg, po by UPLC-IT-TOF-MS analysis; format: ADME, organism-based; conditions: in vivo; method in brief: as §4
# [12] = Drug metabolism in Sprague-Dawley rat urine assessed as (2S,3S,4S,5R,6S)-6-(5'-allyl-5-(1-hydroxyallyl)-2'-((2S,3R,4S,5S,6R)-3,4,5-trihydroxy-6-(hydroxymethyl)tetrahydro-2H-pyran-2-yloxy)biphenyl-2-yloxy)-3,4,5-trihydroxytetrahydro-2H-pyran-2-carboxylic acid formation at 100 mg/kg, po by UPLC-IT-TOF-MS analysis; format: ADME, organism-based; conditions: in vivo; method in brief: as §3
# [13] = Drug metabolism in Sprague-Dawley rat urine assessed as (2S,3S,4S,5R,6S)-3,4,5-trihydroxy-6-(5-(1-hydroxyallyl)-5'-(2-hydroxypropyl)-2'-methoxybiphenyl-2-yloxy)tetrahydro-2H-pyran-2-carboxylic acid formation at 100 mg/kg, po by UPLC-IT-TOF-MS analysis; format: ADME, organism-based; conditions: in vivo; method in brief: as §3
# [14] = Drug metabolism in Sprague-Dawley rat plasma assessed as 5-allyl-5'-(1-hydroxyallyl)-2'-((2S,3R,4S,5S,6R)-3,4,5-trihydroxy-6-(hydroxymethyl)tetrahydro-2H-pyran-2-yloxy)biphenyl-2-yl hydrogen sulfate formation at 100 mg/kg, po by UPLC-IT-TOF-MS analysis; format: ADME, organism-based; conditions: in vivo; method in brief: as §3
# [15] = Drug metabolism in Sprague-Dawley rat urine assessed as 1-(5'-allyl-2'-hydroxy-6-((2S,3R,4S,5S,6R)-3,4,5-trihydroxy-6-(hydroxymethyl)tetrahydro-2H-pyran-2-yloxy)biphenyl-3-yl)prop-2-en-1-one formation at 100 mg/kg, po by UPLC-IT-TOF-MS analysis; format: ADME, organism-based; conditions: in vivo; method in brief: as §3
# [16] = Drug metabolism in Sprague-Dawley rat feces assessed as 1-(2'-hydroxy-5'-(1-hydroxyallyl)-6-((2S,3R,4S,5S,6R)-3,4,5-trihydroxy-6-(hydroxymethyl)tetrahydro-2H-pyran-2-yloxy)biphenyl-3-yl)prop-2-en-1-one formation at 100 mg/kg, po by UPLC-IT-TOF-MS analysis; format: ADME, organism-based; conditions: in vivo; method in brief: as §4
# [17] = Drug level in Sprague-Dawley rat plasma at 100 mg/kg, po by UPLC-IT-TOF-MS analysis; format: ADME, organism-based; conditions: in vivo; method in brief: as §4
# [18] = Drug level in Sprague-Dawley rat urine at 100 mg/kg, po by UPLC-IT-TOF-MS analysis; format: ADME, organism-based; conditions: in vivo; method in brief: as §4
# [19] = Drug metabolism in Sprague-Dawley rat feces assessed as (2S,3R,4S,5S,6R)-2-(5,5'-diallyl-2'-methoxybiphenyl-2-yloxy)-6-(hydroxymethyl)tetrahydro-2H-pyran-3,4,5-triol formation at 100 mg/kg, po by UPLC-IT-TOF-MS analysis; format: ADME, organism-based; conditions: in vivo; method in brief: as §4
# [20] = Drug metabolism in Sprague-Dawley rat feces assessed as 5,5'-diallylbiphenyl-2,2'-diol formation at 100 mg/kg, po by UPLC-IT-TOF-MS analysis; format: ADME, organism-based; conditions: in vivo; method in brief: as §4
smiles,measurement,setting,value
C=CCc1ccc(O)c(-c2cc(CC=C)ccc2O[C@@H]2O[C@H](CO)[C@@H](O)[C@H](O)[C@H]2O)c1,Activity,[1],Active
same,Activity,[2],Dose-dependent effect
same,Activity,[3],inactive
same,Activity,[4],Non-Toxic
same,Activity,[5],Non-Toxic
same,Activity,[6],Non-Toxic
same,Retention_time,[7],11.23 min
same,Drug metabolism,[8],Metabolite_Detected
same,Drug metabolism,[9],Metabolite_Notdetected
same,Drug metabolism,[10],Metabolite_Notdetected
same,Drug metabolism,[11],Metabolite_Notdetected
same,Drug metabolism,[12],Metabolite_Detected
same,Drug metabolism,[13],Metabolite_Detected
same,Drug metabolism,[14],Metabolite_Notdetected
same,Drug metabolism,[15],Metabolite_Detected
same,Drug metabolism,[16],Metabolite_Notdetected
same,Drug uptake,[17],Active
same,Drug uptake,[18],Not Active
same,Drug metabolism,[19],Metabolite_Detected
same,Drug metabolism,[20],Metabolite_Detected
